Experimental data: ChEMBL document CHEMBL4425095, “Novel Cephalosporins Selectively Active on Nonreplicating Mycobacterium tuberculosis” (J Med Chem, 2016)
In brackets after ≈: the same amount, converted by molar mass.

Key:
Format in all cases: functional
[1] = tested on: Mycobacterium tuberculosis; test: Antimycobacterial activity against non-replicating Mycobacterium tuberculosis mc2 6220 harboring panCD/lysA deletion mutant incubated for 7 days measured at OD580 = 0.01 by two-fold serial dilution method
In short: (§1)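 M. tuberculosis mc26220 washed twice in PBS-tyloxapol and resuspended in Sauton's-based nonreplicating medium (pH 5.0, butyrate 0.05%, BSA, tyloxapol, lysine, pantothenate, 0.5 mM NaNO2). Incubated at 1% O2, 5% CO2 with 2-fold serially diluted compound from DMSO. After 3 days, diluted 5-fold in fresh replicating medium for outgrowth at 20% O2. Reported as MIC90.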

[2] = tested on: Mycobacterium tuberculosis; test: Antimycobacterial activity against replicating Mycobacterium tuberculosis mc2 6220 harboring panCD/lysA deletion mutant by two-fold serial dilution method
In short: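 M. tuberculosis mc26220 in replicating medium supplemented with glycerol (final 0.5%), OADC, casamino acids 0.05%, lysine 240 μg/mL and pantothenate 24 μg/mL. Exposed to 2-fold serially diluted compound from DMSO. OD580 read after 7 days at 20% O2, 5% CO2. Reported as MIC90.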

[3] = tested on: Mycobacterium tuberculosis; test: Antimycobacterial activity against non-replicating Mycobacterium tuberculosis mc2 6220 harboring panCD/lysA deletion mutant incubated for 7 days measured at OD580 = 0.1 by two-fold serial dilution method; in short: as §1

Compound | MIC90 [1] [µg/mL] | MIC90 [2] [µg/mL] | MIC90 [3] [µg/mL]
CC1=C(C(=O)O/N=C(\C)N)N2C(=O)[C@@H](NC(=O)COc3ccccc3)[C@H]2SC1 | 5.6 (≈ 13.8 µM) | >100 | 8.12 (≈ 20.1 µM)
COC(=O)C1=C(C)CS[C@@H]2[C@H](NC(=O)[C@H](NC(=O)OC(C)(C)C)c3ccccc3)C(=O)N12 | 16.51 (≈ 35.8 µM) | >100 | 18.07 (≈ 39.2 µM)
CCOC(=O)C1=C(C)CS[C@@H]2[C@H](NC(=O)COc3ccccc3)C(=O)N12 | 0.66 (≈ 1.75 µM) | 57.85 (≈ 154 µM) | 1.71 (≈ 4.54 µM)
CCOC(=O)C1=C(C)CS[C@@H]2[C@H](NC(=O)CCc3ccccc3)C(=O)N12 | 0.47 (≈ 1.26 µM) | >100 | 1.15 (≈ 3.07 µM)
COc1ccc(OCC(=O)N[C@@H]2C(=O)N3C(C(=O)OCc4ccccc4)=C(C)CS[C@H]23)cc1 | 1.54 (≈ 3.29 µM) | >100 | 2.53 (≈ 5.4 µM)
CCC(C)OC(=O)C1=C(C)CS[C@@H]2[C@H](NC(=O)CCc3ccc(OC)cc3)C(=O)N12 (stereo not given in full) | 1.57 (≈ 3.63 µM) | >100 | 2.95 (≈ 6.82 µM)
CCOC(=O)C1=C(C)CS[C@@H]2[C@H](NC(=O)CCc3ccc(OC)cc3)C(=O)N12 | 0.4 (≈ 0.989 µM) | 21.37 (≈ 52.8 µM) | 0.51 (≈ 1.26 µM)
CCSC(=O)N[C@@H]1C(=O)N2C(c3nc(C)no3)=C(C)CS[C@H]12 |  | >100 | 1.84 (≈ 5.4 µM)
COc1ccc(CCC(=O)N[C@@H]2C(=O)N3C(C(=O)OCc4ccccc4)=C(C)CS[C@H]23)cc1 | 0.39 (≈ 0.836 µM) | >100 | 0.42 (≈ 0.9 µM)
CCCCOc1ccc(CCC(=O)N[C@@H]2C(=O)N3C(c4nc(CCC)no4)=C(C)CS[C@H]23)cc1 | 0.47 (≈ 0.97 µM) | >100 | 0.76 (≈ 1.57 µM)
CC1=C(c2nc(C)no2)N2C(=O)[C@@H](NC(=O)COc3ccc(Cl)cc3)[C@H]2SC1 | 1.2 (≈ 2.85 µM) | >100 | 1.72 (≈ 4.09 µM)
COc1ccc(CCC(=O)N[C@@H]2C(=O)N3C(C(=O)O)=C(C)CS[C@H]23)cc1 | >37.64 | >100 | >37.64
COC(=O)C1=C(C)CS[C@@H]2[C@H](NC(=O)COc3ccc(Cl)cc3)C(=O)N12 | 0.95 (≈ 2.39 µM) | >100 | 1.25 (≈ 3.15 µM)
CC1=C(C(=O)O)N2C(=O)[C@@H](NC(=O)CCc3ccc(Br)cc3)[C@H]2SC1 | >42.53 | 96.13 (≈ 226 µM) | >42.53
C#CCNC(=O)C1=C(C)CS[C@@H]2[C@H](NC(=O)COc3ccccc3)C(=O)N12 | >38.54 | >100 | >38.54
CCCCOC(=O)C1=C(C)CS[C@@H]2[C@H](NC(=O)COc3ccc(Cl)cc3)C(=O)N12 | 0.43 (≈ 0.98 µM) | >100 | 1.01 (≈ 2.3 µM)
CNC(=O)C1=C(C)CS[C@@H]2[C@H](NC(=O)COc3ccccc3)C(=O)N12 | >36.14 | >100 | >36.14
CC1=C(c2nc(C)no2)N2C(=O)[C@@H](NC(=O)OCC(C)(C)C)[C@H]2SC1 |  | >100 | 1.03 (≈ 2.81 µM)
CCCc1noc(C2=C(C)CS[C@@H]3[C@H](NC(=O)CCc4ccc(F)cc4)C(=O)N23)n1 | 0.48 (≈ 1.11 µM) | >100 | 0.91 (≈ 2.11 µM)
CCCc1noc(C2=C(C)CS[C@@H]3[C@H](NC(=O)CCc4ccc(OC)cc4)C(=O)N23)n1 | 0.37 (≈ 0.836 µM) | >100 | 0.67 (≈ 1.51 µM)

Compound | MIC90 [1] [µg/mL] | MIC90 [2] [µg/mL] | MIC90 [3] [µg/mL]
CCCc1noc(C2=C(C)CS[C@@H]3[C@H](NC(=O)c4ccc(Cl)cc4)C(=O)N23)n1 | 1.06 (≈ 2.53 µM) | >100 | 2.28 (≈ 5.44 µM)
CCCc1noc(C2=C(C)CS[C@@H]3[C@H](NC(=O)Cc4ccc(C)cc4)C(=O)N23)n1 |  | >100 | 0.64 (≈ 1.55 µM)
CC1=C(c2nc(C)no2)N2C(=O)[C@@H](NC(=O)OCC(Cl)(Cl)Cl)[C@H]2SC1 | 0.46 (≈ 1.08 µM) | >100 | 0.92 (≈ 2.15 µM)
CCCCOC(=O)C1C(C)=CS[C@@H]2[C@H](NC(=O)COc3ccccc3)C(=O)N12 (stereo not given in full) | 0.79 (≈ 1.95 µM) | >100 | 1.28 (≈ 3.16 µM)
CCCOC(=O)C1=C(C)CS[C@@H]2[C@H](NC(=O)COc3ccc(OC)cc3)C(=O)N12 | 0.39 (≈ 0.927 µM) | >100 | 0.81 (≈ 1.93 µM)
COc1ccc(CCC(=O)N[C@@H]2C(=O)N3C(c4nc(C)no4)=C(C)CS[C@H]23)cc1 | 1.13 (≈ 2.73 µM) | >100 | 1.68 (≈ 4.05 µM)
CC1=C(C(=O)OCc2ccccc2)N2C(=O)[C@@H](NC(=O)COc3ccc(Cl)cc3)[C@H]2SC1 | 0.87 (≈ 1.84 µM) | >100 | 8.07 (≈ 17.1 µM)
CC1=C(c2nc(C)no2)N2C(=O)[C@@H](NC(=O)[C@H](N)c3ccccc3)[C@H]2SC1 |  | >100 | 44.05 (≈ 114 µM)
CCCCOC(=O)C1=C(C)CS[C@@H]2[C@H](NC(=O)CCc3ccc(Cl)cc3)C(=O)N12 | 0.72 (≈ 1.65 µM) | >100 | 1.24 (≈ 2.84 µM)
COC(=O)C1=C(C)CS[C@@H]2[C@H](NC(=O)COc3ccc(OC)cc3)C(=O)N12 | 2.01 (≈ 5.12 µM) | >100 | 4.28 (≈ 10.9 µM)
CCCOC(=O)C1=C(C)CS[C@@H]2[C@H](NC(=O)[C@H](N)c3ccccc3)C(=O)N12 |  | >100 | 15.46 (≈ 39.7 µM)
CC1=C(c2nc(C)no2)N2C(=O)[C@@H](NC(=O)Cc3ccc(C)cc3)[C@H]2SC1 |  | >100 | 1.75 (≈ 4.55 µM)
COC(=O)C1=C(C)CS[C@@H]2[C@H](NC(=O)[C@H](N)c3ccccc3)C(=O)N12 |  | >100 | 61.78 (≈ 171 µM)
CCCc1noc(C2=C(C)CS[C@@H]3[C@H](NC(=O)CCc4ccc(Cl)cc4)C(=O)N23)n1 |  | >100 | 
CC1=C(c2nc(C)no2)N2C(=O)[C@@H](NC(=O)Cc3ccccc3)[C@H]2SC1 |  | >100 | 1.61 (≈ 4.35 µM)
COc1ccc(CC(=O)N[C@@H]2C(=O)N3C(c4nc(C)no4)=C(C)CS[C@H]23)cc1 |  | >100 | 3.25 (≈ 8.12 µM)
CC1=C(c2nc(C)no2)N2C(=O)[C@@H](NC(=O)Cc3ccc(Cl)c(Cl)c3)[C@H]2SC1 |  | >100 | 0.28 (≈ 0.637 µM)
CCCc1noc(C2=C(C)CS[C@@H]3[C@H](NC(=O)Cc4ccccc4)C(=O)N23)n1 |  | >100 | 1.04 (≈ 2.61 µM)
CC1=C(c2nc(C)no2)N2C(=O)[C@@H](NC(=O)Cc3ccc(Cl)cc3)[C@H]2SC1 |  | >100 | 1.13 (≈ 2.79 µM)
CCCc1noc(C2=C(C)CS[C@@H]3[C@H](NC(=O)Cc4ccc(OC)cc4)C(=O)N23)n1 |  | >100 | 0.77 (≈ 1.8 µM)
